This is an account of results in ChEMBL document CHEMBL3259710, “C-ring cannabinoid lactones: a novel cannabinergic chemotype” (ACS Med Chem Lett, 2014).

Series [1] addresses Cannabinoid receptor 2 (Mus musculus, UniProt P47936). Briefly: Displacement of [3H]CP55940 from mouse […] CB2 receptor expressed in HEK293 cells. It is filed as cell-based. The essentials:
(§1)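 Competition binding against [3H]CP-55,940. CB1 membranes came from rat brain; CB2 membranes came from HEK293 cells expressing mouse or human CB2. Ki was taken from competition curves by nonlinear regression. Three independent experiments were run in duplicate, and Ki is the mean of the three.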
A general note: In a radioligand displacement assay an active substance lowers the binding of a labelled ligand.

For series [2], the target named is Cannabinoid receptor 2 (Homo sapiens, UniProt P34972). As to the kind of experiment: Displacement of [3H]CP55940 from human […] CB2 receptor expressed in HEK293 cells. It is filed as cell-based. The essentials:
as §1

The target of series [3] is T1, Cannabinoid receptor 1 (Rattus norvegicus, UniProt P20272). As to the kind of experiment: Displacement of [3H]CP55940 from rat brain CB1 receptor. The essentials:
as §1

Series [4] in a line: Selectivity ratio of Ki for mouse […] CB2 receptor to Ki for rat CB1 receptor.
The nature of series [5]: Selectivity ratio of Ki for human CB2 receptor to Ki for rat CB1 receptor.
Series [6] concerns the target T1, Cannabinoid receptor 1. As to the kind of experiment: Agonist activity at rat CB1 receptor expressed in HEK293 cells assessed as inhibition of forskolin-induced cAMP level. It is filed as functional, cell-based. In general terms: cAMP levels reflect the balance of adenylyl cyclase and phosphodiesterase activity.
In series [7] the target is Cannabinoid receptor 1 (Rattus norvegicus) (UniProt P20272). Briefly: Agonist activity at rat CB1 receptor expressed in HEK293 cells assessed as maximum inhibition of forskolin-induced cAMP level. It is filed as functional, cell-based.
Cannabinoid receptor 1 (Rattus norvegicus), sequence (P20272 whole entry): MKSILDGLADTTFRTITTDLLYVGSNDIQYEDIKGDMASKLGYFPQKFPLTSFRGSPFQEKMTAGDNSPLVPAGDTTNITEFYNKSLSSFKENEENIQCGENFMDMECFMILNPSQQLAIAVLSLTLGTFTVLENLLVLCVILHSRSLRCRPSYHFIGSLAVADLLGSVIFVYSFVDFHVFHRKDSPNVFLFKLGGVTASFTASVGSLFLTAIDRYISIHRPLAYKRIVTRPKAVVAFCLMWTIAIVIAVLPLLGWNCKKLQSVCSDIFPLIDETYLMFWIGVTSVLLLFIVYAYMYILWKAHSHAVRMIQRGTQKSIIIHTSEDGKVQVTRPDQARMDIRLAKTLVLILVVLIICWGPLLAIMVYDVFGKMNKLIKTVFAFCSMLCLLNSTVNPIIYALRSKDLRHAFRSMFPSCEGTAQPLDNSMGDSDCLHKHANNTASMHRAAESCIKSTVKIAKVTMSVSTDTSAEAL
Series [8] in a line: Half life in mouse plasma. It is filed as ADME, cell-free. The essentials:
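The compound was incubated in vitro with mouse plasma to test esterase hydrolysis to its acid metabolite. Half-life of the parent compound was determined.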

Cannabinoid receptor 2 (Mus musculus, UniProt P47936), sequence (P47936 whole entry): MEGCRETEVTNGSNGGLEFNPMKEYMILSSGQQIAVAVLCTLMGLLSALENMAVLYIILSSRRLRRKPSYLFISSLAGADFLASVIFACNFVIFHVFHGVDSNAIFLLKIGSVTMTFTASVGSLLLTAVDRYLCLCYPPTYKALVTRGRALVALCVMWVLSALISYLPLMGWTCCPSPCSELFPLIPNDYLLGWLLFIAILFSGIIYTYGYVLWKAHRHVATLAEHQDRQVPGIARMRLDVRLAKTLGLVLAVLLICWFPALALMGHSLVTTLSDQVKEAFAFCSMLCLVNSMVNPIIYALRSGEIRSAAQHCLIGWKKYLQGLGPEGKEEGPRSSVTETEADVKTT
T1 sequence (P20272 whole entry): as the sequence (P20272 whole entry) above
Cannabinoid receptor 2 (Homo sapiens, UniProt P34972), sequence (P34972 whole entry): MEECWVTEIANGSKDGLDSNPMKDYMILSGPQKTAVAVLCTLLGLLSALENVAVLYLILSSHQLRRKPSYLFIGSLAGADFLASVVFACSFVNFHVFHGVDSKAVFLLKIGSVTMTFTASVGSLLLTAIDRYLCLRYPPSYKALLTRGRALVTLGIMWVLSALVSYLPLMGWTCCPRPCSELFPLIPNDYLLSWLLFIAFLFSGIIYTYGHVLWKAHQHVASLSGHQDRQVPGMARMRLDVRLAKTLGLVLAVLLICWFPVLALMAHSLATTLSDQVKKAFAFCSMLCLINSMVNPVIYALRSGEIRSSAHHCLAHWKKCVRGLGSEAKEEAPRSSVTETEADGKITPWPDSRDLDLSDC

On to `CCCCCc1cc(O)c2c(c1)OC(C)(C)[C@@H]1CCC(C)=C[C@@H]21` [DRONABINOL], for which the affinity in series [1], expressed as Ki, was 40 nM.

With `CCCCCCC(C)(C)c1cc(O)c2c(c1)OC(C)(C)[C@@H]1CCOC(=O)C[C@@H]21`, the affinity in series [2] corresponds to a Ki of 94 nM.

In the case of `CCCCCCC(C)(C)c1cc(O)c2c(c1)OC(C)(C)[C@@H]1CCC(=O)OC[C@@H]21`, the figures for the Ki in series [3], in series [1] and in series [2] were 4.6 nM, 792 nM and 52 nM, respectively. Also, the Ratio Ki stood at 170 in series [4] and 11 in series [5]. Besides, the EC50 (as a rule, the concentration needed to bring the measured effect to its halfway point) in series [6] is 184 nM. Besides, in series [7], the inhibition (commonly the share of the control response that was lost under treatment) is 41%.

In the case of `CCCCCCC(C)(C)c1cc(O)c2c(c1)OC(C)(C)[C@H](CCC(=O)O)[C@H]2CO`, the Ki in series [3], in series [1] and in series [2] was > 1000 nM in each case. Further, the half-life (as a rule, how long it takes for the measured level to halve) in series [8] came out at 15.1 min.

Turning to `CCCCCCC(C)(C)c1cc(O)c2c(c1)OC(C)(C)[C@H](CCO)[C@H]2CC(=O)O`, the Ki in series [3], in series [1] and in series [2] was > 1000 nM each time.
